Data published in ChEMBL document CHEMBL3526018, “Metabolites of PPI-2458, a selective, irreversible inhibitor of methionine aminopeptidase-2: structure determination and in vivo activity” (Drug Metab Dispos, 2013).

Experiments:
CYP3A5 (Homo sapiens) [1] = assay: Ratio of Vmax to Km for human recombinant CYP3A5 assessed as ((3R,4S,5S,6R)-5-methoxy-4-((2R,3R)-2-methyl-3-(3-methylbut-2-en-1-yl)oxiran-2-yl)-1-oxaspiro[2.5]octan-6-yl ((R)-1-amino-3-hydroxy-3-methyl-1-oxobutan-2-yl)carbamate) formation; conditions: recombinant enzyme
[2] = Cmax in non-Hodgkin lymphoma patient at 15 mg, po alternate days for 21 days; format: ADME, organism-based; set-up: dose 15 mg, route oral; conditions: human, in vivo
Summary of the method: (§1)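 Oral PPI-2458 given every other day to lymphoma patients. Plasma sampled pre-dose and at 15 min, 30 min, 1, 2, 3, 4, 6, 8, 24 and 48 h after the first dose. Parent and metabolites were measured by LC-MS/MS after protein precipitation, evaporation and reconstitution. CL/F was computed only for parent and summed analytes. For metabolites, t1/2 is an apparent first-phase value.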

CYP3A4 (Homo sapiens) [3] = assay: Activity of human recombinant CYP3A4 assessed as ((3R,4S,5S,6R)-4-((2R,3R)-3-(((R)-3,3-dimethyloxiran-2-yl)methyl)-2-methyloxiran-2-yl)-5-methoxy-1-oxaspiro[2.5]octan-6-yl ((R)-1-amino-3-methyl-1-oxobutan-2-yl)carbamate) formation; conditions: recombinant enzyme
CYP3A4 (Homo sapiens) [4] = assay: Activity of human recombinant CYP3A4 assessed as ((3R,4S,5S,6R)-4-((2R,3R)-3-(((S)-3,3-dimethyloxiran-2-yl)methyl)-2-methyloxiran-2-yl)-5-methoxy-1-oxaspiro[2.5]octan-6-yl ((R)-1-amino-3-methyl-1-oxobutan-2-yl)carbamate) formation per pmol of enzyme
Liver microsome [5] = assay: Metabolic stability in rat liver microsomes assessed as retention time of ((3R,4S,5S,6R)-4-((2R,3R)-3-((E)-4-hydroxy-3-methylbut-2-en-1-yl)-2-methyloxiran-2-yl)-5-methoxy-1-oxaspiro[2.5]octan-6-yl((R)-1-amino-3-methyl-1-oxobutan-2-yl)carbamate) at 5 mM by LC/MS analysis; format: ADME; conditions: 5000 µM
Summary of the method: (§2)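 Liver microsomes (pooled male/female) in 100 mM KPO4 pH 7.4 with PPI-2458 (5 mM stock), pre-incubated 5 min at 37°C, then 10 mM NADPH added; 20 min at 37°C with shaking. Time-zero and no-NADPH controls. Quenched with CH3CN; supernatant dried and redissolved in water. Analysed by LC-MS, ESI+ full scan 300–800 amu, C18 column, 10→50% B gradient.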

CYP3A5 (Homo sapiens) [6] = assay: Activity of human recombinant CYP3A5 assessed as ((3R,4S,5S,6R)-5-methoxy-4-((2R,3R)-2-methyl-3-(3-methylbut-2-en-1-yl)oxiran-2-yl)-1-oxaspiro[2.5]octan-6-yl ((R)-1-amino-3-hydroxy-3-methyl-1-oxobutan-2-yl)carbamate) formation; conditions: recombinant enzyme
[7] = Metabolic stability in monkey liver microsomes assessed as retention time of ((3R,4S,5S,6R)-4-((2R,3R)-3-(((R)-3,3-dimethyloxiran-2-yl)methyl)-2-methyloxiran-2-yl)-5-methoxy-1-oxaspiro[2.5]octan-6-yl ((R)-1-amino-3-methyl-1-oxobutan-2-yl)carbamate) at 5 mM by LC/MS analysis; format: ADME, Macaca mulatta; conditions: rhesus monkey, 5000 µM
Summary of the method: as §2

Liver [8] = assay: Metabolic stability in mouse liver microsomes assessed as retention time of ((3R,4S,5S,6R)-4-((2R,3R)-3-(((R)-3,3-dimethyloxiran-2-yl)methyl)-2-methyloxiran-2-yl)-5-methoxy-1-oxaspiro[2.5]octan-6-yl ((R)-1-amino-3-methyl-1-oxobutan-2-yl)carbamate) at 5 mM by LC/MS analysis; format: ADME; conditions: 5000 µM
Summary of the method: as §2

Liver microsome [9] = assay: Metabolic stability in dog liver microsomes assessed as retention time of ((3R,4S,5S,6R)-4-((2R,3R)-3-((E)-4-hydroxy-3-methylbut-2-en-1-yl)-2-methyloxiran-2-yl)-5-methoxy-1-oxaspiro[2.5]octan-6-yl((R)-1-amino-3-methyl-1-oxobutan-2-yl)carbamate) at 5 mM by LC/MS analysis; format: ADME, Canis lupus familiaris; conditions: 5000 µM
CYP3A4 (Homo sapiens) [10] = assay: Activity of human recombinant CYP3A4 assessed as ((3R,4S,5S,6R)-4-((2R,3R)-3-((E)-4-hydroxy-3-methylbut-2-en-1-yl)-2-methyloxiran-2-yl)-5-methoxy-1-oxaspiro[2.5]octan-6-yl((R)-1-amino-3-methyl-1-oxobutan-2-yl)carbamate) formation; conditions: recombinant enzyme
CYP3A4 (Homo sapiens) [11] = assay: Activity of human recombinant CYP3A4 assessed as ((3R,4S,5S,6R)-4-((2R,3R)-3-(((R)-3,3-dimethyloxiran-2-yl)methyl)-2-methyloxiran-2-yl)-5-methoxy-1-oxaspiro[2.5]octan-6-yl ((R)-1-amino-3-methyl-1-oxobutan-2-yl)carbamate) formation per pmol of enzyme
[12] = Apparent oral clearance in non-Hodgkin lymphoma patient at 15 mg, po alternate days for 21 days; format: ADME, organism-based; conditions: human, in vivo
Summary of the method: as §1

Liver [13] = assay: Metabolic stability in mouse liver microsomes assessed as retention time of ((3R,4S,5S,6R)-4-((2R,3R)-3-(((S)-3,3-dimethyloxiran-2-yl)methyl)-2-methyloxiran-2-yl)-5-methoxy-1-oxaspiro[2.5]octan-6-yl ((R)-1-amino-3-methyl-1-oxobutan-2-yl)carbamate) at 5 mM by LC/MS analysis; format: ADME; conditions: 5000 µM
Summary of the method: as §2

A Vmax/Km (CYP3A5 (Homo sapiens) [1]) of 0.09 µL/min, a Cmax [2] of 55 ng/mL and a Km (CYP3A4 (Homo sapiens) [3]) of 17 µM were found for `CO[C@@H]1[C@H](OC(=O)N[C@@H](C(N)=O)C(C)C)CC[C@]2(CO2)[C@H]1[C@@]1(C)O[C@@H]1CC=C(C)C` [PPI-2458] in this work. For the same molecule, the Vmax (CYP3A4 (Homo sapiens) [4]) was 2.97 pmol/min, the Drug metabolism (Liver microsome [5]) was “metabolite_detected” and the Km (CYP3A5 (Homo sapiens) [6]) was 17 µM. For the same molecule, the Drug metabolism [7] was “metabolite_detected”, the Drug metabolism (Liver [8]) was “metabolite_detected” and the Drug metabolism (Liver microsome [9]) was “metabolite_detected”. The Km (CYP3A4 (Homo sapiens) [10]) was 15 µM, the Vmax (CYP3A4 (Homo sapiens) [11]) was 2.7 pmol/min and the CL/F [12] was 5880 mL/min. For the same molecule, the Drug metabolism (Liver [13]) was “metabolite_detected”.
